This is an account of results in the array DNA melting data of Ke et al. (doi:10.1101/2024.01.08.574731).

Data set [1] is described as follows: folding enthalpy; higher = less favourable; fluorescence melt of hairpins on a sequencing array, two-state fit. The following applies: sodium 0.088 M. Summed up: (§1)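 Library hairpins on a sequenced MiSeq flow cell carried annealed Cy3 and quencher oligos, and their Cy3 fluorescence was imaged in 50 mM Na-HEPES pH 8.0 with 25 mM NaCl, in 2.5 °C steps up to 60 °C. Signals were normalised to Cy3 before quenching and to control constructs. Melting temperature and folding enthalpy were obtained from bootstrapped two-state fits, combined by inverse-variance weighting across four replicates, and the fitted temperatures were then raised by 9.35 °C to match UV melts.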

Data set [2] in a line: melting temperature; fluorescence melt of hairpins on a sequencing array, two-state fit, raised by 9.35 °C to match UV melts. The following applies: sodium 0.088 M. In a few lines:
as §1

For the sequence GATCTGAAATCAGATC ((((((....)))))), in data set [1], the folding enthalpy is -36.1 kcal/mol. For the same sequence, the Tm in data set [2] turned out to be 45.1 °C.

As to GGGGATGCGAAAGCACCC (((..(((....)))))), the folding enthalpy in data set [1] was -17.2 kcal/mol. Further, the Tm in data set [2] worked out at 56.2 °C.

Take GATCCGTGCACGGATC ((((((....)))))): the folding enthalpy in data set [1] was -40.3 kcal/mol. Besides, the Tm in data set [2] was 66.5 °C.

With GTCTACGAAAGTACTGAC ((((((....)))..))), in data set [1], the folding enthalpy is -10.8 kcal/mol. The Tm in data set [2] was determined as 28.9 °C.

On to GATCGGGGAAACCCGGTC ((.((((....)))).)), for which the folding enthalpy in data set [1] was -26.8 kcal/mol. Further, the Tm in data set [2] worked out at 53.8 °C.

Take GTCCGGGGAAACCCGAAC ((.((((....)))).)): the folding enthalpy in data set [1] is -18.5 kcal/mol. In data set [2], the Tm worked out at 44.2 °C.

With GGACTTGGAAACAAGTCC (((((((....))))))), in data set [1], the folding enthalpy was -51.1 kcal/mol. Besides, the Tm in data set [2] amounted to 64.7 °C.

As for GTATATCGAAAGATTAC (((.(((....)))))), in data set [1], the folding enthalpy was -14.6 kcal/mol. Moreover, the Tm in data set [2] amounted to 31 °C.

CGTCGTCGGAAACGAACG (((..(((....)))))): in data set [1], the folding enthalpy was -24.9 kcal/mol. Also, the Tm in data set [2] came to 48.8 °C.

As for GGCATTGGAAACAATACC ((.((((....)))).)), the folding enthalpy in data set [1] is -25.4 kcal/mol. Also, the Tm in data set [2] came out at 36.6 °C.

As for GCATTCGGAAACAAATGC (((((.(....).))))), the folding enthalpy in data set [1] is -28.9 kcal/mol. In addition, the Tm in data set [2] is 38 °C.

Regarding GCGCTTTCGAAAGAACGC (((..(((....)))))), in data set [1], the folding enthalpy is -34.8 kcal/mol. In addition, in data set [2], the Tm turned out to be 40.1 °C.

Take GCCGACGGAAACGTCAGC ((.((((....)))).)): the folding enthalpy in data set [1] is -23.6 kcal/mol. Moreover, the Tm in data set [2] was 49.6 °C.

On to GGTCCTCGAAAGAGTACC (((.(((....))).))), for which, in data set [1], the folding enthalpy is -31.1 kcal/mol. In addition, in data set [2], the Tm was found to be 43.4 °C.

Regarding GATCAGGACTCTGATC ((((((....)))))), in data set [1], the folding enthalpy was -40.6 kcal/mol. Moreover, the Tm in data set [2] was 55.6 °C.

In the case of GACGTAGGAAACTGTGTC (((..((....))..))), the folding enthalpy in data set [1] was -9.59 kcal/mol. In addition, the Tm in data set [2] amounted to 25.7 °C.

GAGGCCGGAAACGGTCTC (((.(((....))).))): the folding enthalpy in data set [1] is -36 kcal/mol. For the same sequence, the Tm in data set [2] was determined as 64.8 °C.

As to GATAATGGAAACATTATC (((((((....))))))), the folding enthalpy in data set [1] is -43.9 kcal/mol. In data set [2], the Tm worked out at 48.4 °C.

Consider GATCAAGATGTTGATC ((((((....)))))), for which, in data set [1], the folding enthalpy was -28 kcal/mol. Moreover, in data set [2], the Tm came to 43.5 °C.

For CGAGATCGGAAACGATCG (((..(((....)))))), the folding enthalpy in data set [1] is -20 kcal/mol. Further, the Tm in data set [2] is 51.6 °C.

In the case of GTTAGCGAAAGCTATAAC ((((((....)))..))), the folding enthalpy in data set [1] was -12.7 kcal/mol. Moreover, the Tm in data set [2] amounted to 31.4 °C.

In the case of GCTTGGCGAAAGCCCCGC ((..(((....)))..)), the folding enthalpy in data set [1] is -12 kcal/mol. For the same sequence, the Tm in data set [2] was 35.8 °C.

As for GGAACAGGAAACTGTTCC (((((((....))))))), in data set [1], the folding enthalpy is -35.9 kcal/mol. Besides, in data set [2], the Tm was determined as 60.6 °C.

Consider GCTGTGCGAAAGCGCCGC ((.(.((....)).).)), for which the folding enthalpy in data set [1] was -18.6 kcal/mol. The Tm in data set [2] worked out at 49.6 °C.

For the sequence GATCAAATTGTTGATC ((((((....)))))), the folding enthalpy in data set [1] is -28.3 kcal/mol. Also, the Tm in data set [2] was found to be 41.8 °C.

As for GATCCACACCTGGATC ((((((....)))))), in data set [1], the folding enthalpy was -44.8 kcal/mol. For the same sequence, the Tm in data set [2] turned out to be 51 °C.

As to GTGATATCGAAAGATCAC (((..(((....)))))), the folding enthalpy in data set [1] is -27.8 kcal/mol. Further, in data set [2], the Tm worked out at 37.1 °C.

For GATCAACAATTGATC ((((((...)))))), in data set [1], the folding enthalpy was -21.6 kcal/mol. For the same sequence, in data set [2], the Tm came to 33.4 °C.

In the case of GTTCTCGCGAAAGCGAAC (((..(((....)))))), in data set [1], the folding enthalpy is -7.5 kcal/mol. Moreover, the Tm in data set [2] worked out at 27.8 °C.

Turning to GTATAGCGAAAGCTGTAC (((.(((....))).))), the folding enthalpy in data set [1] is -31.5 kcal/mol. The Tm in data set [2] came to 51.1 °C.

Regarding GTCGACGAAAGTCCAGAC ((((((....)))..))), in data set [1], the folding enthalpy is -16.1 kcal/mol. Besides, the Tm in data set [2] was 38.9 °C.

Regarding GCCCAGCGAAAGCGAGGC (((..((....))..))), the folding enthalpy in data set [1] was -20.6 kcal/mol. Moreover, in data set [2], the Tm worked out at 62.7 °C.

On to GCGAACCATCGC ((((....)))), for which the folding enthalpy in data set [1] was -18.7 kcal/mol. Besides, the Tm in data set [2] came to 47.7 °C.

Regarding GATCTGATTTCAGATC ((((((....)))))), the folding enthalpy in data set [1] is -34.4 kcal/mol. In addition, the Tm in data set [2] amounted to 51.4 °C.

Regarding GTCTCAACGAAAGTTGAC (((..(((....)))))), the folding enthalpy in data set [1] was -10.7 kcal/mol. For the same sequence, in data set [2], the Tm was found to be 30.5 °C.

As for GCGTTGAAACGC ((((....)))), the folding enthalpy in data set [1] is -20.8 kcal/mol. For the same sequence, the Tm in data set [2] worked out at 53.5 °C.

As for GATCGAGTTGTCGATC ((((((....)))))), the folding enthalpy in data set [1] was -39.4 kcal/mol. Also, the Tm in data set [2] came to 52.8 °C.
